Source: ChEMBL document CHEMBL1146564, “Absolute configuration of sesquiterpenes from Crossopetalum tonduzii and their inhibitory effects on Epstein-Barr virus early antigen activation in Raji cells” (J Nat Prod, 2003)

What was measured:
Type in all cases: cell-based
Raji [1] = assay: Inhibition of 12-O-tetradecanoylphorbol-13-acetate-induced EBV-early antigen activation in human Raji cells at 100 molar ratio after 48 hrs relative to TPA; design: scale not given: the % may be the effect or the level left; conditions: human gammaherpesvirus 4
Summary of the method: (§1)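 EBV-EA induction in Raji cells (RPMI-1640). Cells were held 48 h at 37 °C with n-butyric acid (4 mmol), TPA (32 pmol = 20 ng/mL) and compound at 10–1000 mol ratio/TPA (0.32–32 nmol). EA-positive cells were detected on smears by indirect immunofluorescence. Induction is expressed as percentage relative to the TPA-only positive control. β-Carotene served as reference.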

Raji [2] = assay: Inhibition of 12-O-tetradecanoylphorbol-13-acetate-induced EBV-early antigen activation in human Raji cells at 500 molar ratio after 48 hrs relative to TPA; design: scale not given: the % may be the effect or the level left; conditions: human gammaherpesvirus 4; summary of the method: as §1
Raji [3] = assay: Inhibition of 12-O-tetradecanoylphorbol-13-acetate-induced EBV-early antigen activation in human Raji cells at 1000 molar ratio after 48 hrs relative to TPA; design: scale not given: the % may be the effect or the level left; conditions: human gammaherpesvirus 4; summary of the method: as §1
Raji [4] = assay: Inhibition of 12-O-tetradecanoylphorbol-13-acetate-induced EBV-early antigen activation in human Raji cells at 10 molar ratio after 48 hrs relative to TPA; design: scale not given: the % may be the effect or the level left; conditions: human gammaherpesvirus 4; summary of the method: as §1
[5] = Cytotoxicity against human Raji cells assessed as cell viability at 1000 molar ratio/TPA after 48 hrs; conditions: read-out: Activity
Summary of the method: (§2)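 Raji cells (EBV genome-carrying Burkitt's lymphoma lymphoblastoid line) in RPMI-1640 were incubated 48 h at 37 °C with n-butyric acid (4 mmol), TPA (32 pmol = 20 ng/mL) and test compound at 10, 100, 500 or 1000 mol ratio to TPA (0.32, 3.2, 16, 32 nmol). Viability is given as percentage of Raji cells.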

[6] = Cytotoxicity against human Raji cells assessed as cell viability at 500 molar ratio/TPA after 48 hrs; conditions: read-out: Activity; summary of the method: as §2
[7] = Cytotoxicity against human Raji cells assessed as cell viability at 100 molar ratio/TPA after 48 hrs; conditions: read-out: Activity; summary of the method: as §2
[8] = Cytotoxicity against human Raji cells assessed as cell viability at 10 molar ratio/TPA after 48 hrs; conditions: read-out: Activity; summary of the method: as §2

## CCC(C)C(=O)OC[C@]12[C@H](OC(=O)c3ccccc3)[C@@H](O)[C@@H]3[C@@H](O)[C@]1(OC3(C)C)[C@@](C)(O)C[C@H](OC(C)=O)[C@@H]2OC(C)=O (stereo not given in full)
Raji [1]
  Activity: 74%
Raji [2]
  Activity: 32.7%
Raji [3]
  Activity: 0%
Raji [4]
  Activity: 90.1%
[5]
  viability at 48 h, 1000 molar ratio/TPA: 60%
[6]
  viability at 48 h, 500 molar ratio/TPA: > 80%
[7]
  viability at 48 h, 100 molar ratio/TPA: > 80%
[8]
  viability at 48 h, 10 molar ratio/TPA: > 80%

## CCC(C)C(=O)OC[C@]12[C@H](OC(=O)c3ccccc3)[C@@H](OC(C)=O)[C@@H]3[C@@H](OC(C)=O)[C@]1(OC3(C)C)[C@@](C)(O)C[C@H](OC(C)=O)[C@@H]2OC(C)=O (stereo not given in full)
Raji [1]
  Activity: 79.2%
Raji [2]
  Activity: 22%
Raji [3]
  Activity: 0%
Raji [4]
  Activity: 96.7%
[5]
  viability at 48 h, 1000 molar ratio/TPA: 70%
[6]
  viability at 48 h, 500 molar ratio/TPA: > 80%
[7]
  viability at 48 h, 100 molar ratio/TPA: > 80%
[8]
  viability at 48 h, 10 molar ratio/TPA: > 80%

## CCC(C)C(=O)OC[C@]12[C@H](OC(=O)c3ccccc3)[C@@H](OC(C)=O)[C@@H]3[C@@H](O)[C@]1(OC3(C)C)[C@@](C)(O)C[C@H](OC(C)=O)[C@@H]2OC(C)=O (stereo not given in full)
Raji [1]
  Activity: 77.4%
Raji [2]
  Activity: 21.8%
Raji [3]
  Activity: 0%
Raji [4]
  Activity: 94.1%
[5]
  viability at 48 h, 1000 molar ratio/TPA: 70%
[6]
  viability at 48 h, 500 molar ratio/TPA: > 80%
[7]
  viability at 48 h, 100 molar ratio/TPA: > 80%
[8]
  viability at 48 h, 10 molar ratio/TPA: > 80%

## CCC(C)C(=O)OC[C@]12[C@H](OC(=O)c3ccccc3)[C@@H](OC(C)=O)[C@@H]3[C@@H](OC(C)=O)[C@]1(OC3(C)C)[C@@](C)(O)C[C@H](O)[C@@H]2OC(C)=O (stereo not given in full)
Raji [1]
  Activity: 73.7%
Raji [2]
  Activity: 31.2%
Raji [3]
  Activity: 0%
Raji [4]
  Activity: 90.5%
[5]
  viability at 48 h, 1000 molar ratio/TPA: 60%
[6]
  viability at 48 h, 500 molar ratio/TPA: > 80%
[7]
  viability at 48 h, 100 molar ratio/TPA: > 80%
[8]
  viability at 48 h, 10 molar ratio/TPA: > 80%

## CCC(C)C(=O)OC[C@]12[C@H](OC(=O)c3ccccc3)[C@@H](OC(C)=O)[C@@H]3[C@@H](OC(C)=O)[C@]1(OC3(C)C)[C@@](C)(O)C[C@H](OC(=O)c1ccccc1)[C@@H]2OC(C)=O (stereo not given in full)
Raji [1]
  Activity: 75.9%
Raji [2]
  Activity: 33.8%
Raji [3]
  Activity: 4.6%
Raji [4]
  Activity: 96%
[5]
  viability at 48 h, 1000 molar ratio/TPA: 60%
[6]
  viability at 48 h, 500 molar ratio/TPA: > 80%
[7]
  viability at 48 h, 100 molar ratio/TPA: > 80%
[8]
  viability at 48 h, 10 molar ratio/TPA: > 80%

## CC1=C(/C=C/C(C)=C/C=C/C(C)=C/C=C/C=C(C)/C=C/C=C(C)/C=C/C2=C(C)CCCC2(C)C)C(C)(C)CCC1 [BETA CAROTENE]
Raji [3]
  Activity: 8.6%
Raji [4]
  Activity: 100%
[6]
  viability at 48 h, 500 molar ratio/TPA: 80%
[7]
  viability at 48 h, 100 molar ratio/TPA: 100%
[8]
  viability at 48 h, 10 molar ratio/TPA: 100%
